Reference: PubChem BioAssay AID624022 (Broad Institute, 2012)

Target: Scavenger receptor class B member 1 (Mus musculus) (UniProt Q61009)
Experiment: inhibitors of SR-BI-mediated HDL cholesteryl ester uptake, dose response, orthogonal assay for SR-BI HDL uptake inhibitor project, cell-based, wild-type CHO mSR-BI, scintillation, powder samples (AID 624022)
Details: CHO mSR-BI cells, [3H]CE-HDL uptake
How it was run: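 Signal: scintillation counting. Assay system: LDL receptor-deficient CHO cells overexpressing mouse SR-BI. Reagent: HDL labeled with [3H]cholesteryl ester. Times: 1 h pretreatment plus 2 h uptake at 37 °C.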

Sequence of Scavenger receptor class B member 1 (Mus musculus) (Q61009 whole entry, looked up): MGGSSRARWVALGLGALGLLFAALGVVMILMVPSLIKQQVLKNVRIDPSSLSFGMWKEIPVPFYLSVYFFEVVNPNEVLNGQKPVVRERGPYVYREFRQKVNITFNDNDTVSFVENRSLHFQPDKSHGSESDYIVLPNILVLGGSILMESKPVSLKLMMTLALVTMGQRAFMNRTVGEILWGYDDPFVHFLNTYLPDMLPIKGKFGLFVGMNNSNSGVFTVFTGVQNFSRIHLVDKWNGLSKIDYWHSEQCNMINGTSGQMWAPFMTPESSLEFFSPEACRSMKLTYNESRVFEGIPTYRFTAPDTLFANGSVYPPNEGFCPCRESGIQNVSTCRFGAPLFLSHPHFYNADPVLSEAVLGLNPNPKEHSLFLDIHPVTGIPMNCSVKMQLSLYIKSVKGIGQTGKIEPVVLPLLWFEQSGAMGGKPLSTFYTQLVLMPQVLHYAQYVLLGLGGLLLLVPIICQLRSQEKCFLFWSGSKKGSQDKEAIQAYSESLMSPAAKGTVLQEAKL

## CC(C)NC(=O)Nc1ccc2c(c1)C(=O)N([C@H](C)CO)C[C@@H](C)[C@H](CN(C)S(=O)(=O)c1ccc(Cl)cc1)O2
  IC50: 500 nM
